Results from ChEMBL document CHEMBL4184133, “Chemical Constituents and Anti-inflammatory Principles from the Fruits of Forsythia suspensa” (J Nat Prod, 2017).
In brackets after ≈: the same amount, converted by molar mass.

Tests used:
Neutrophil [1] = assay: Anti-inflammatory activity in human neutrophils assessed as inhibition of fMLP/CB-induced superoxide anion generation by measuring superoxide dismutase SOD-inhibitable ferricytochrome c reduction incubated for 5 mins before fMLP/CB stimulation for 3 mins by spectrophotometry; format: functional, cell-based
Outline: (§1)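 Same neutrophil preparation. Cells at 6 × 10^5/mL with 0.5 mg/mL ferricytochrome c and 1 mM Ca2+ were equilibrated 2 min at 37 °C and given compound or 0.1% DMSO for 5 min. Cytochalasin B (1 μg/mL) was added, then 100 nM fMLP. A550 was monitored continuously with stirring. Superoxide was calculated from the difference with versus without SOD (100 U/mL) using ε = 21.1/mM/10 mm. IC50 values are mean ± SD, n = 3.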

Neutrophil [2] = assay: Anti-inflammatory activity in human neutrophils assessed as inhibition of fMLP/CB-induced elastase release pre-incubated for 5 mins before fMLP/CB stimulation using MeO-Suc-Ala-Ala-Pro-Val-pnitroanilide as substrate; format: functional, cell-based
Outline: (§2)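 Neutrophils were isolated by dextran sedimentation, Ficoll Hypaque centrifugation and hypotonic lysis of erythrocytes, then held in Ca2+-free HBSS pH 7.4 at 4 °C. Cells at 6 × 10^5/mL with 100 μM substrate were equilibrated 2 min at 37 °C and given compound or 0.1% DMSO vehicle for 5 min. They were activated with 100 nM fMLP plus 0.5 μg/mL cytochalasin B, and A405 was monitored continuously. Release is expressed as percent of the drug-free activated control. Mean ± SD.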

Neutrophil [3] = assay: Anti-inflammatory activity in human neutrophils assessed as inhibition of fMLP/CB-induced superoxide anion generation by measuring superoxide dismutase SOD-inhibitable ferricytochrome c reduction at 10 ug/ml incubated for 5 mins before fMLP/CB stimulation for 3 mins by spectrophotometry; format: functional; outline: as §1
Neutrophil [4] = assay: Anti-inflammatory activity in human neutrophils assessed as inhibition of fMLP/CB-induced elastase release at 10 ug/ml pre-incubated for 5 mins before fMLP/CB stimulation using MeO-Suc-Ala-Ala-Pro-Val-pnitroanilide as substrate; format: functional; outline: as §2

IC50 (Neutrophil [1]) [µg/mL]	IC50 (Neutrophil [2]) [µg/mL]	Structure (SMILES)	inhibition (Neutrophil [1])	inhibition at 10 µg/mL (Neutrophil [3]) [%]	inhibition (Neutrophil [2])	inhibition at 10 µg/mL (Neutrophil [4]) [%]
> 10	> 10	C=C1CC[C@H]2[C@](C)(CO)CCC[C@]2(C)[C@H]1CC/C(C)=C/C(=O)O	–	–	–	–
> 10	> 10	COC(C)(C)/C=C/C[C@](C)(O)[C@H]1CC[C@]2(C)C1CC[C@@H]1[C@@]3(C)CC[C@H](OC(C)=O)C(C)(C)[C@@H]3CC[C@]12C (stereo partly drawn)	–	–	–	–
> 10	> 10	C=C1CC[C@H]2[C@@](C)(COC=O)CCC[C@]2(C)[C@H]1CC/C(C)=C\C(=O)O	–	–	–	–
2.5 (≈ 7.8 µM)	> 10	C=C1CC[C@H]2[C@@](C)(CO)CCC[C@]2(C)[C@H]1CC/C(C)=C\C(=O)O	–	> 50	–	–
7.4 (≈ 23.1 µM)	> 10	C=C1CCC2[C@@](C)(CO)CCC[C@]2(C)[C@H]1CC/C(C)=C/C(=O)O (stereo partly drawn)	Dose-dependent effect	> 50	–	–
> 10	> 10	C/C(=C\C(=O)O)CC[C@@]1(C)[C@H](C)CC[C@]2(C)C(C(=O)O)=CCC[C@H]12	–	–	–	–
0.6 (≈ 1.31 µM)	0.8 (≈ 1.75 µM)	C[C@H]1[C@H](C)CC[C@]2(C(=O)O)CC[C@]3(C)C(=CC[C@@H]4[C@@]5(C)CC[C@H](O)C(C)(C)[C@@H]5CC[C@]43C)[C@H]12 [URSOLIC ACID]	Dose-dependent effect	> 50	Dose-dependent effect	> 50
> 10	> 10	CC(=O)O[C@H]1CC[C@]2(C)[C@H]3CCC4[C@@H]([C@]5(C)CC[C@@H](O)C(C)(C)O5)CC[C@@]4(C)[C@]3(C)CC[C@H]2C1(C)C (stereo partly drawn)	–	–	–	–
> 10	> 10	CC(=O)O[C@H]1CC[C@]2(C)[C@H]3CC=C4[C@@H]5CC(C)(C)CC[C@]5(C(=O)O)CC[C@@]4(C)[C@]3(C)CC[C@H]2C1(C)C [ACETYL OLEANOLIC ACID]	–	–	–	–
> 10	> 10	COC1CC[C@@](C)([C@H]2CC[C@]3(C)[C@@H]2CC[C@@H]2[C@@]4(C)CCC(OC(C)=O)C(C)(C)[C@@H]4CC[C@]23C)O1 (stereo partly drawn)	–	–	–	–

Second part, the molecule before the results:

Structure (SMILES)	IC50 (Neutrophil [1]) [µg/mL]	IC50 (Neutrophil [2]) [µg/mL]	inhibition (Neutrophil [1])	inhibition at 10 µg/mL (Neutrophil [3]) [%]	inhibition (Neutrophil [2])	inhibition at 10 µg/mL (Neutrophil [4]) [%]
C=C1CC[C@H]2C(C)(C)C(=O)CC[C@]2(C)[C@H]1CC/C(C)=C/C(=O)O	> 10	> 10	–	–	–	–
O=C1C=CC2(O)CC(=O)OC2C1 (stereo not drawn)	> 10	> 10	–	–	–	–
COc1cc([C@H]2OC[C@H]3[C@@H]2CO[C@@H]3c2ccc(O)c(OC)c2)ccc1O	1.3 (≈ 3.63 µM)	> 10	Dose-dependent effect	> 50	–	–
COc1cc(C[C@H]2COC(=O)[C@@H]2Cc2ccc(O)c(OC)c2)ccc1O [MATAIRESINOL]	4.3 (≈ 12 µM)	7.3 (≈ 20.4 µM)	Dose-dependent effect	> 50	Dose-dependent effect	> 50
C[C@@H]1O[C@@H](OC[C@H]2O[C@@H](OCCc3ccc(O)c(O)c3)[C@H](O)[C@@H](O)[C@@H]2OC(=O)/C=C/c2ccc(O)c(O)c2)[C@H](O)[C@H](O)[C@H]1O [FORSYTHIASIDE]	1.4 (≈ 2.24 µM)	> 10	Dose-dependent effect	> 50	–	–
CC(=O)OC1CC[C@]2(C)[C@H]3CC[C@@H]4[C@@H]([C@]5(C)CCC(=O)O5)CC[C@@]4(C)[C@]3(C)CC[C@H]2C1(C)C (stereo partly drawn)	> 10	> 10	–	–	–	–
CC1=C(CC/C(C)=C/C(=O)O)[C@@]2(C)CCC[C@@](C)(CO)[C@@H]2CC1=O	> 10	> 10	–	–	–	–
C=C1CC[C@@H]2[C@](C)(CCC[C@@]2(C)C(=O)O)[C@H]1CC/C(C)=C\C(=O)O	> 10	> 10	–	–	–	–
CC(=O)O[C@H]1CC[C@]2(C)[C@H]3CCC4[C@@H]([C@@](C)(O)CCC=C(C)C)CC[C@@]4(C)[C@]3(C)CC[C@H]2C1(C)C (stereo partly drawn)	> 10	> 10	–	–	–	–
COc1cc([C@H]2OC[C@H]3[C@@H]2CO[C@H]3c2ccc(O)c(OC)c2)ccc1O [PINORESINOL]	3.4 (≈ 9.49 µM)	> 10	Dose-dependent effect	> 50	–	–
COc1ccc([C@H]2OC[C@@H]3C(=O)OC[C@@H]32)cc1OC	5.6 (≈ 21.2 µM)	> 10	Dose-dependent effect	> 50	–	–
C/C(=C\C(=O)O)CC[C@H]1C(CO)=CC[C@H]2[C@@](C)(CO)CCC[C@]12C	8.3 (≈ 24.7 µM)	> 10	–	> 50	–	–
O=C(Cc1ccc(O)cc1)OC[C@H]1CC[C@@H]2C(C(=O)O)=CO[C@@H](O[C@@H]3O[C@H](CO)[C@@H](O)[C@H](O)[C@H]3O)[C@H]12	> 10	> 10	–	–	–	–
CNC(=O)c1cc(Oc2ccc(NC(=O)Nc3ccc(Cl)c(C(F)(F)F)c3)cc2)ccn1 [SORAFENIB]	1.5 (≈ 3.23 µM)	0.9 (≈ 1.94 µM)	–	–	–	–
COc1cc([C@H]2OC[C@H]3[C@@H]2CO[C@H]3c2ccc(OC)c(OC)c2)ccc1O [PHILLYGENIN]	6.4 (≈ 17.2 µM)	> 10	Dose-dependent effect	> 50	–	–
C=C(C)[C@@H]1CC[C@]2(C(=O)O)CC[C@]3(C)C(CCC4[C@@]5(C)C[C@@H](O)[C@H](O)C(C)(C)C5CC[C@]43C)C12 (stereo partly drawn)	0.8 (≈ 1.69 µM)	1.9 (≈ 4.02 µM)	Dose-dependent effect	> 50	Dose-dependent effect	> 50
